Data reported in the RNAGym collection of RNA variant scans (doi:10.1126/science.aae0568).
This sample holds only a part of the variants without activity.

B1: tRNA (parent)
chain: GUUCCGUUGGCGUAAUGGUAACGCGUCUCCCUCCUAAGGAGAAGACUGCGGGUUCGAGUCCCGUACGGAACG

Variants of: B1
Test: yeast fitness relative to wild type (ratio to wild type); higher = fitter; tRNA-Arg(CCU), competitive growth, 37 C, YPD
How it was run: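 A pool of Saccharomyces cerevisiae strains, each with a tRNA-Arg(CCU) gene variant at the native genomic locus, was competed in YPD at 37°C for 24 hours across six parallel replicates. The variants had been chemically synthesised at a 3% per-site mutation rate over 69 sites, and gene amplicons before and after competition were read by 100-nucleotide paired-end sequencing. Darwinian fitness relative to wild type rested on changes in genotype frequencies. Genotypes required ≥ 100 starting reads, and estimates < 0.5 were set to 0.5.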

Variant | yeast fitness
GUUCCGUUGGCGUAAAGGUAACGCGUCUCCCUCAUAAGGUGAAGACUGCGGGUUCGAGUCCCGUACGGAACG [U16A C34A A40U] | ≤ 0.5
GUUCCGAUGGCGUAAUGGUAACGCGUCUCCCUCCUAAGGAAAAGACUGCGGGUUCGAGUCCCGUACGGAACG [U7A G41A] | 0.634
GUGCCGUUGGUGUAAUAGCUACGCGUCUCCCUCCUAAGGAGCAGACUGCGGGUUCGAGUCCCGUCCGGUACG [U3G C11U G17A U19C A20U A42C A65C A69U] | ≤ 0.5
GUUCCGUUGGCGUAAUGGUAACGCGUCACUCUCCUAAGGAGAAGACUGCGGGUUAGAGUCCCGUACGGAACG [U28A C30U C55A] | ≤ 0.5
GUUCCGCUGGCGUAAUGGUAACGCGUCUCCCUCCUAAGGAGAAGACUGCGGGUUCGAGUCCCGUACGGACCG [U7C A70C] | 0.742
GUCCCGUUGGCGUAAUGGUAAAGCGUCUCCCUCCUAAGGAGAAGACAGCGGGUUCGAGUCCCGUACGGAGCG [U3C C22A U47A A70G] | ≤ 0.5
GUUCCCUUGGCGUAAUGGUAACGCGUCUCCCUCCUAACGAGAAGAAUGCGGGUUCGAGUCCCGUACUGAACG [G6C G38C C46A G67U] | ≤ 0.5
GCUCCGUUGGCGUGAUGAUAACGCGUCUCCCACCUAAGGAGAAGCCUGCGGGUUCGAGUCCCGUACGGCACG [U2C A14G G18A U32A A45C A69C] | ≤ 0.5
GUUCCGUUGGCGUAAUGGUAACGCGUUUCCAUCCUAAGGAGAAGACUGCGGGUUCGAGUCCCGGACGGAACG [C27U C31A U64G] | ≤ 0.5
GUUCCGUUGGCGUAAUGGUAACGCGUCUCCCUCCUAAGGAGAAGACUGCGGGUUCGAGUUCCGUACGGAGCG [C60U A70G] | 0.786
GUUCCGUUGGCGUAAUGGUAACGCGUCUUCCUCCUAAGGAGAAGACUGCGGGAUCGAGUCUCGUACGGAACG [C29U U53A C61U] | 0.685
GUUCCGUUAGCGUAAAGGUAACGCCUCUCCCUCCUAAGGAGAAGAGUGCGGGUUCGAGUCCCGUACGGAACG [G9A U16A G25C C46G] | 0.588
GUUCCGUUGGCGUAAUGGUAACGCGUACGCCUCCUAAGGAGAAGACUGCGGGUUCGAGUCCCGUACGGAACG [C27A U28C C29G] | 0.633
GUUCCGUUGGCGUAAAGGUAACGCGUCUCCCUCCUAAGGAGAAGACUGUGGGUUCGAGUCCCGUACGGAACG [U16A C49U] | 0.946
GUACCGUUGGCGUAAUGGUAACGCGUCUCCCUCCUGAGGAGUAGACUGCGGGUUCGAGUCCCGUACGGAACG [U3A A36G A42U] | 0.619
GUCCCGUUGGCGUAAUGGUAACGCGUCUCCCUCCUAAGGAGAAGACUGCGGAUUCGAGUCCCGUACGAAACG [U3C G52A G68A] | ≤ 0.5
GUUCCGUUGGCGUCAUGGUAACGCGUCUCCCUCCUAAGGAGAAGACUGUGGGUUCGAGUCCCGUACGGAACG [A14C C49U] | 0.715
GUUCCGUUGGCGUAAUGGUAACGCGUCUCCCUCCUCAGGAGAAGUCUGCGGGUUCGAGACCCGUACGGAACG [A36C A45U U59A] | ≤ 0.5
GUUCCGUUGGCGUGAUGGUAACGCGUCUCCCUCCUAAGGAGAAGACUGCGGGUUCGAGUCCCGUACGGAUCG [A14G A70U] | 0.662

Variant | yeast fitness
GUUCCCUUGGCGUAAUGGUAACGCAUCUCCCUCCUAAGGAGAAGACUGCGGGUUCGAGUCCCGUGCGGAACG [G6C G25A A65G] | 0.595
GUUCCGUUGGUGUAAUGGUAACGCGUCUCCCUCUUAAGGAAAAGACUGCGGGUUCGAGUCCCGUACGGAACG [C11U C34U G41A] | ≤ 0.5
GUUCCGUUGGGGUAAUGGUAACGCGUCUCCGUCUUAAGGCGAAGACUGCGGGUUCGAGUCCCGUACGGAACG [C11G C31G C34U A40C] | ≤ 0.5
GUUCCGUUGGCGUAAUGGUAAGGCGUCUCCCUCCUAAGGAGAAGACUGCGGGUUCGAGUCCCGCACGCAACG [C22G U64C G68C] | 0.623
GUUCCGUUGGCGUAAUGGUAACGCGUCUCCCUCCUAAGGAGACGACUGCGGGUUUGAGUCCCGUACGGAACG [A43C C55U] | 0.721
GUUCCGUUGGCGUAAUGGUAACGCGUUUCCCUCAUAAGGAGAAGACUGCGGGUCCGAGUCCCGUACGGAACG [C27U C34A U54C] | ≤ 0.5
GUUCCGUUGGCGUAAUGGCAACGCGUCUGCCUCCUAAGGAGAACACUGCGGGUUCGAGUCCCGUACGGAACG [U19C C29G G44C] | 0.505
GUUCCGUUGGCGUAAUGGCAACGCGUCUUCCUCCUAAGGAGAAGACUGCGGGUUCGAGUCCCGUACGGAACG [U19C C29U] | 0.948
GAUCCGUUGGCGUAAUGGUACCGGGUCUCCCACCUAAGGAGCAGACUGCGGGUUCGAGUCCCGUUCGGAACG [U2A A21C C24G U32A A42C A65U] | ≤ 0.5
GUUCCGUCGGCGUAAUGGUAACGCGUCUCCCUCCUAAGGAGAAGACUGCGGAUUCGAGUCCCGUACGGAACG [U8C G52A] | 0.765
GUUCCGUUGGCGUAAUGGGAACGCGUCCCCCUCCUAAGGAGCAGACUGCGGGUUCGAGUCCCGUACGGAACG [U19G U28C A42C] | 0.669
GUUCCGUUGGCGUAAGGGUCACGCGUCUCCCUCCUAAGGAAAAGACUGCGGGUUUGAGUCCCGUACGGAACG [U16G A20C G41A C55U] | ≤ 0.5
GUUCCGUUGGCGUAAUGGUGAGGCGUGUCUGUCCUAAGGAGAAGACUGCGCGUUCGAGUCACGUACGGCACG [A20G C22G C27G C30U C31G G51C C61A A69C] | ≤ 0.5
GUUCCGUUGGCGUAAUGGUGACGCGUUUCCCUCCUAAGGAGAAGACUGUGGGUUCGGGUCCCGUACGGAACG [A20G C27U C49U A57G] | ≤ 0.5
GUUCCGUUGGCGUAAUGGGAACGCGUCUCCCUCUUAAGGAGAAGACUGCGGGUUCGAGUCCCGUACGGAACG [U19G C34U] | 0.687
GUUCCGUUGGCGUAAUGGUACCGCGUCUCCCUCCUAAGGAGAAGACUGCGGGUUCGAGUCACGUACGAAACG [A21C C61A G68A] | 0.515
GUUCUGUUGGCGUAAUGGUAACGCGUGUCCCUCGUAAGGAGAAGACUGCGGGUUCGAGUCCCGUACGGAACG [C5U C27G C34G] | ≤ 0.5
GAUCCGUUGGCGUAAUGGUAACGCGUUUCCCUCCUCAGGAGAAGACUGCGGGUUCGAGUCCCGUACGGAACG [U2A C27U A36C] | ≤ 0.5
